Assay results pooled from the literature.
Compare with care: the assays were run in different laboratories.
Action: inhibitor
rep main protease: Replicase polyprotein 1ab, main protease (rep, Severe acute respiratory syndrome coronavirus 2, UniProt P0DTD1)
rep papain-like protease: Replicase polyprotein 1ab, papain-like protease (rep, Severe acute respiratory syndrome coronavirus 2, UniProt P0DTD1)

SMILES	target	test	test system	setting	inhibition [%]
CCc1ccc(NC(=O)c2cc3c(=O)n4ccccc4nc3n2C)cc1	rep main protease	enzyme activity		1 mM	76
Cc1cccc2cc(/C=N\c3ccc(-c4nc5ccccc5[nH]4)cc3)c(Cl)nc12	rep papain-like protease	enzyme activity		10 µM	10.1
Cn1c(=O)n(C)c2cc(CNc3ccc4c(c3)OCO4)ccc21	rep main protease	enzyme activity		20 µM	22.3
Cc1ccc2nc(Cl)c(C=Nc3cc(Br)ccn3)cc2c1	rep papain-like protease	enzyme activity		10 µM	4.6
CC1(C)C=Cc2cc(-c3coc4cc(O)cc(O)c4c3=O)ccc2O1	rep main protease	enzyme activity		8 µM	11.8
O=C1C=C(O)C(=O)c2ccccc21	rep main protease	enzyme activity		10 µM	-1.7
COc1c(O)cc(O)c2c(=O)cc(-c3ccccc3)oc12	rep papain-like protease	enzyme activity		50 µM	52
O=c1oc2c(O)c(O)cc3c(=O)oc4c(O)c(O)cc1c4c23	rep main protease	enzyme activity, FRET		10 µM, 10 min	> 50
CCC(CC)COC(=O)[C@H](C)N[P@](=O)(OC[C@H]1O[C@@](C#N)(c2ccc3c(N)ncnn23)[C@H](O)[C@@H]1O)Oc1ccccc1	Replicase polyprotein 1ab, polymerase (rep, Severe acute respiratory syndrome coronavirus 2, UniProt P0DTD1)	enzyme activity in cells	HEK-293T	10 µM	87
O=c1cc(-c2ccc(O)cc2)oc2cc(O)c(O)c(O)c12	rep papain-like protease	enzyme activity		50 µM	65.7
COc1cccc2c1C(=O)C(C(C)=O)=CC2=O	rep main protease	enzyme activity		1 µM	94.3
Cc1ncc(/C=C\C(=O)NC[C@@H]2CC3(CCC3)CN2C(=O)[C@@H]2CC(=O)NC(=O)N2)c(=O)[nH]1	rep main protease	enzyme activity		5 µM	16.1
COc1cc(C[C@@H](C)[C@@H](C)Cc2ccc(O)c(OC)c2)ccc1O	rep main protease	enzyme activity, FRET		8 µM	45
O=C(Nc1ccccc1F)c1cc2c(=O)n3ccccc3nc2n1Cc1ccccc1	rep main protease	enzyme activity		1 mM	71
C[C@]1(C(=O)NC[C@H](NC(=O)c2cncc3[nH]ccc23)c2ccc3ccccc3c2)CCNC1=O	rep main protease	enzyme activity		5 µM	13.7
CCOC(=O)C(Cc1c[nH]c2ccccc12)NC(=O)CCC(=O)Nc1ccc(S(N)(=O)=O)cc1 (stereo not drawn)	rep main protease	enzyme activity		100 µg/mL	0
Cc1ccc(NC(=O)c2cc3c(=O)n4cccc(C)c4nc3n2C)cc1Cl	rep main protease	enzyme activity		10 µM	16
O=C1C=CC(=O)c2ccccc21	rep main protease	enzyme activity		1 µM	90.5
O=C(Oc1cncc(Br)c1)c1cccc2[nH]ccc12	rep main protease	enzyme activity, fluorescence		10 µM, pH 7.2	100
Cc1cc(NC(=O)c2cc3c(=O)n4cccc(C)c4nc3n2C)ccc1Br	rep main protease	enzyme activity		1 mM	82
COc1cc(-c2oc3cc(O)cc(O)c3c(=O)c2O)ccc1O	rep main protease	enzyme activity, FRET		10 µM, 10 min	25 to 50
COc1cc(O)c2c(c1)OC/C(=C\c1ccc(O)cc1)C2=O	rep main protease	enzyme activity		20 µM	16.7
Cc1cccn2c(=O)c3cc(C(=O)Nc4ccc(N(C)C)cc4)n(C)c3nc12	rep main protease	enzyme activity		100 µM	33
Cn1cc2c(n1)c(=O)n(Cc1ccc(F)cc1)c1nn(CCOc3ccc(F)cc3)c(=O)n21	rep main protease	enzyme activity		20 µM	13
O=C(NC[C@H](NC(=O)c1cncc2sccc12)c1ccc2ccccc2c1)c1cocn1	rep main protease	enzyme activity		5 µM	19.1
COc1cc(C)cc2c1C(=O)C=CC2=O	rep main protease	enzyme activity		10 µM	90.4

SMILES	target	test	test system	setting	inhibition [%]
CN(C)C(=S)SC(=S)N(C)C	rep main protease	enzyme activity		20 µM	-6.7
COC(=O)C1=CO[C@@H](O[C@@H]2O[C@H](CO)[C@@H](O)[C@H](O)[C@H]2O)[C@@H]2[C@@H](C)[C@@H](O)C[C@H]12	rep main protease	enzyme activity		100 µM	10.6
CC[C@H](NC(=O)OCc1ccccc1)C(=O)N[C@H](C(=O)N[C@@H](Cc1ccccc1)C(=O)N(C)N(C#N)CCC(N)=O)C(C)(C)C	rep main protease	enzyme activity, fluorescence		50 µM, pH 7.2	100
O=C1NCc2c1cccc2C(=O)N[C@H](CNC(=O)c1ccnc2[nH]ncc12)c1ccccc1	rep main protease	enzyme activity		5 µM	10
NC(=S)NNc1ccc(S(N)(=O)=O)cc1	rep main protease	enzyme activity		20 µM	42.1
O=C(/C=C/c1ccc(O)c(O)c1)OC1CC(OC(=O)/C=C/c2ccc(O)c(O)c2)(C(=O)O)CC(O)C1O (stereo not drawn)	rep papain-like protease	enzyme activity		50 µM	14.4
Cn1c(C(=O)Nc2ccc3c(c2)OCCO3)cc2c(=O)n3ccccc3nc21	rep main protease	enzyme activity		1 µM	31
CC1(C)CC(Nc2ccc(Nc3ccccc3)cc2)CC(C)(C)N1	rep main protease	enzyme activity		20 µM	27.8
Cc1cc(OCc2ccccc2)c2c(c1)C(=O)C=CC2=O	rep main protease	enzyme activity		0.1 µM	28.1
Cn1c(C(=O)Nc2ccc(Cl)cc2)cc2c(=O)n3ccccc3nc21	rep main protease	enzyme activity		10 µM	14
Oc1cc(O)c2c(c1)OC(c1ccc(O)c(O)c1)C(O)C2 (stereo not drawn)	rep main protease	enzyme activity		20 µM	22.6
COc1cc2ccc(=O)oc2cc1O	rep main protease	enzyme activity, fluorescence		10 µM, pH 7.2	61
C[C@@H]1O[C@@H](O[C@@H]2[C@@H](O)[C@H](OCCc3ccc(O)c(O)c3)O[C@H](CO)[C@H]2OC(=O)/C=C/c2ccc(O)c(O)c2)[C@H](O)[C@H](O)[C@H]1O	rep main protease	enzyme activity		10 µM	34.6
O=C(CCc1ccc(O)cc1)c1c(O)cc(O)cc1O[C@@H]1O[C@H](CO)[C@@H](O)[C@H](O)[C@H]1O	rep main protease	enzyme activity, FRET		10 µM, 10 min	25 to 50
O=C(O)[C@H]1O[C@@H](Oc2cc3oc(-c4ccccc4)cc(=O)c3c(O)c2O)[C@H](O)[C@@H](O)[C@@H]1O	rep main protease	enzyme activity		100 µM	97.6
Cc1ccc(-n2cccc2)c(NC(=O)Nc2ccccc2C(F)(F)F)c1	rep main protease	enzyme activity		20 µM	11.4
N#CSc1cc(SC#N)c(N)nc1N	rep main protease	enzyme activity		20 µM	98.8
O=c1cc(-c2ccccc2)oc2cc(O)c(O)c(O)c12	rep main protease	enzyme activity		100 µM	99.4
Cc1ccc(NC(=O)Nc2cccnc2)cc1Cl	rep main protease	enzyme activity		20 µM	-7.73
O=C(O)c1cc(O)c2c(c1)C(=O)c1cccc(O)c1C2=O	rep main protease	enzyme activity		10 µM	7.8
CC(=O)Nc1ccc(-c2cnc(/N=C\c3cc4ccccc4nc3Cl)s2)cc1	rep papain-like protease	enzyme activity		100 µM	97.2
CCOC(=O)COc1cc(C)cc2c1C(=O)C=CC2=O	rep main protease	enzyme activity		0.1 µM	29.6
Cc1ccc2nc(Cl)c(/C=N/NC(=O)c3ccncc3)cc2c1	rep papain-like protease	enzyme activity		10 µM	9.2
O=[N+]([O-])c1cccc(-c2nc(O)c3ccccc3n2)c1	rep main protease	enzyme activity		20 µM	22.3
COc1ccc(OC)c2c1C(=O)C=CC2=O	rep main protease	enzyme activity		10 µM	78.5
